Results on four compounds are retold here after paper PMC7312786 (Biochemistry, 2018).

Where two headings read alike, the source gives them in different places.

Experiment [1] deals with HAP-1 cells (hpol η-proficient, parental). Put plainly: Cell viability. It is filed as cell-based, human. The conditions noted are these: read-out: EC50 of CDDP, cell viability, parental HAP-1. The essentials: (§1)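 HAP-1 parental or CRISPR hpol η-null cells in IMDM with 10% FBS and 1% antibiotic/antimycotic, passage 8–10, seeded 5000 cells/well. Next day: CDDP 0–100 μM alone or with 0.1 or 1 μM test compound, 48 h. Cells washed twice in DPBS, then 2 μM Calcein-AM for 30 min at 25 °C; fluorescence ex 490/em 520 nm. Viability as % of untreated. […] Combination index by Chou–Talalay.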

Experiment [2] deals with hpol η-deficient HAP-1 cells. Put plainly: Cell viability. Format: cell-based, human. The essentials: as §1
In experiment [3] the test system is γH2AX in hpol η-proficient HAP-1 cells. Put plainly: γH2AX immunoblotting, hpol η-proficient HAP-1 cells. The note with it: CDDP alone (0.5 μM). It is filed as cell-based, human. The essentials: (§2)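 HAP-1 cells treated with DMSO or 0.5 μM CDDP combined with 0.1 or 1 μM test compound. Pellets lysed at 4 °C in HEPES pH 7.5/Triton X-100 buffer with phosphatase and protease inhibitors. 30–40 μg protein run on 4–20% SDS-PAGE, transferred to nitrocellulose. Probed with anti-γH2AX (S139) 1:1500 and HRP anti-rabbit 1:4000; β-actin loading control; chemiluminescence. Bands normalized to β-actin, relative to DMSO; three biological replicates; t test.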
For orientation: Immunoblotting shows a protein as a band on a membrane.

The test system of experiment [4] is γH2AX in hpol η-deficient HAP-1 cells. The experiment in a line: γH2AX immunoblotting, hpol η-deficient HAP-1 cells. The note with it: CDDP (0.5 μM). It is filed as cell-based, human. Put shortly:
as §2

In another experiment the test system is pol binding to DNA. The note with it: cited from earlier work.
A further experiment concerns the target T1, hpol η (Homo sapiens, UniProt Q9Y253).
T1 sequence (Q9Y253 1-437): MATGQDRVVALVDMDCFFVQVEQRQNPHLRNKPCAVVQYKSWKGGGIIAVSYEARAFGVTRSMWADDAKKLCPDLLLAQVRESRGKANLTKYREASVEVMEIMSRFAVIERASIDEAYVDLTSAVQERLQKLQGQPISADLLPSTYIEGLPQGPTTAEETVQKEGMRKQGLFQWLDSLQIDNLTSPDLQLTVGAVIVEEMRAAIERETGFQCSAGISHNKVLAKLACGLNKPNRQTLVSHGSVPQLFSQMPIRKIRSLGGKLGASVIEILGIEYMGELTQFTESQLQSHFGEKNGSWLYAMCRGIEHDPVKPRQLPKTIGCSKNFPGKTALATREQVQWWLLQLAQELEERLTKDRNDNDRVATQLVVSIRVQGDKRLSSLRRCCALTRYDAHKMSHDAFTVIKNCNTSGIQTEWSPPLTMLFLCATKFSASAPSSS
The note with it: cited from earlier work.

By EC50 is commonly meant the midpoint of the concentration-response curve. For the compound `N.N.[Cl][Pt][Cl]` [CDDP, cis-diamminedichloroplatinum(II), reference compound], the concentration giving a half-maximal response (EC50) in experiment [1] (CDDP + 0.1 μM PNR-7-02) came out at 140 nM; in experiment [1] (CDDP + 1 μM PNR-7-02) it was 120 nM; in experiment [2] (read-out: EC50 of CDDP, cell viability, hpol η-deficient HAP-1, CDDP alone) it was 100 nM. Further, in experiment [2] (hpol η-deficient versus parental HAP-1), the “Reduction of CDDP EC50 by loss of hpol η” value is recorded as ~ 3 fold. The “Amount of μH2AX” value in experiment [3] is listed as “did not change substantially”. Also, in experiment [4], the “Increase of μH2AX” value is recorded as ~ 5 fold.
As to `CC(C)c1ccc2c(c1)c(SC(C)(C)C)c(CC(C)(C)C(=O)O)n2Cc1ccc(Cl)cc1` [MK-886], in the experiment on pol binding to DNA, the “Impact on pol binding to DNA” value is listed as “negligible impact”.
What is called IC50 is the concentration that gives 50% inhibition. Take `O=C1NC(=S)NC(=O)C1=Cc1cn(C(=O)c2ccccc2Br)c2ccc(Cl)cc12` [PNR-3-51, 5-((1-(2-bromobenzoyl)-5-chloro-1H-indol-3-yl)methylene)-2-thioxodihydropyrimidine-4,6(1H,5H)-dione]: on hpol η (over other TLS and DNA repair pols), the “Specificity for hpol η over other pols” value is recorded as “less than 2 fold”. Further, the half-inhibitory concentration (IC50) at hpol η (read-out: IC50 against hpol η, previous publication) was roughly 30 µM.
`CCOc1nc2cccc(C(=O)OC(C)OC(=O)OC3CCCCC3)c2n1Cc1ccc(-c2ccccc2-c2nnn[nH]2)cc1` (stereo not shown) [candesartan cilexetil]: the “Impact on pol binding to DNA” value with pol binding to DNA was “negligible impact”.
